Screening results from PubChem.
ATG4B inh – ATG4B (human) cysteine protease inhibition; Q9Y4P1; 0.51% of 340,000 active; inhibition, % at 8.33 µM; ATG4B cleavage of LC3-PLA2, NBD-HPC fluorescence, 1 h; in the data active = inhibition above about 40%
Rpn11 inh – Rpn11 (human) deubiquitinase inhibition; O00487; human 26S proteasome, Ub4-pepOG fluorescence polarization; 20S core pre-blocked with epoxomicin; inhibition, % at 20 µM; 0.59% of 360,000 active; AID 588493;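 active = inhibition at 20 µM, scaled to each plate's controls, above about 33%, limit read from the data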
Target sequence (O00487 whole entry, looked up): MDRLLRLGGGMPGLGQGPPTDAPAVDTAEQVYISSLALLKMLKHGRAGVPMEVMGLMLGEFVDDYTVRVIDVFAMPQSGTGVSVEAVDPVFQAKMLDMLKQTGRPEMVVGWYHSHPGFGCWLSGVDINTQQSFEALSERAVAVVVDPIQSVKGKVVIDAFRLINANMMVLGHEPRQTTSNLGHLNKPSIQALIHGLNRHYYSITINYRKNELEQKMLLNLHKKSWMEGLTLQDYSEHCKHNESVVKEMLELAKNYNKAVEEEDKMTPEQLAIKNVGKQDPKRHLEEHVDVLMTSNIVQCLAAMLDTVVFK
SENP1 FRET inh – inhibitors of human SENP1 SUMO protease catalytic domain. Q9P0U3. recombinant SENP1 catalytic domain, CyPet-SUMO1-YPet FRET cleavage. inhibition, % at 10 µM. 0.21% of 360,000 active;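 active = inhibition at least 30% at 10 µM, raw YFP signal under a set limit, fluorescence ratio 0.5 to 1.5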;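 also: 0% = enzyme with DMSO and 100% = no enzyme wells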
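Assay system – human recombinant His6-tagged SENP1 catalytic domain enzyme · Input – SENP1 enzyme, 20 pM final · Buffer or medium – Tris pH 8 buffer plus EDTA, NaCl, BME, BSA, NP40, catalase · Schedule – 50 min reaction at room temperature · Technique – FRET read of cyan and yellow fluorescence · Control set – no-enzyme wells low, DMSO-plus-enzyme wells high control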
HNF4A DNA FP – change in binding of human HNF4 alpha to DNA | AID 1224865 | P41235 | 0.3% of 360,000 active | activity change, % at 10 µM | HNF4a-FITC DNA binding, fluorescence polarization, 1 h; in the data active = activity change above about 30%, passing the limit was not always enough
CSN deneddyl inh – CSN deneddylation inhibition; Q92905; Purified CSN, SCF-Nedd8-OG deneddylation, fluorescence polarization; inhibition, % at 12.5 µM; 0.38% of 360,000 active;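 active = pattern-corrected inhibition above about 35%, with an unprinted fluorescence ratio check between 0.5 and 1.5, limit read from the data, passing the limit was not always enough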;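 also: 0% = enzyme with substrate and 100% = substrate without enzyme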
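Test system: Human Csn5 produced in HEK293T cells | Compound: 12.5 µM single point | Times: 90 min, room temperature | Signal: Fluorescence polarization readout | Read-out basis: % inhibition of substrate cleavage by Csn5 | Controls: no-enzyme wells high, enzyme-with-substrate wells low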
TPT1 inhibitor – inhibitors of Candida albicans tRNA 2'-phosphotransferase TPT1; 0.81% of 300,000 active; inhibition, % at 5 µM; recombinant caTPT1, FP RNA substrate dephosphorylation;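 active = inhibition above the mean of all tested compounds plus 3 SD, set per screening campaign, cut at about 24% in these data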;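 also: plate controls were DMSO alone for no effect and ferristatin control at 100 nM for full effect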
caTPT1 confirm – TPT1 (C. albicans) inhibition, confirmation | inhibition, % at 5 µM | shares compounds with TPT1 inhibitor | 74% of 2,400 active | AID 2149 | recombinant caTPT1, fluorescence polarization, RNase T1 coupled;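 active = inhibition above the primary screen limit, the mean inhibition of all tested compounds plus 3 SD, cut at about 25% in these data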
RNase T1 counter – blocks Aspergillus oryzae RNase T1, a TPT1 counter-screen. shares compounds with TPT1 inhibitor. RNase T1 cleavage, fluorescence polarization, 1536-well. inhibition, % at 5 µM. 83% of 2,400 active. AID 2153;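 active = inhibition above the solvent-only control well mean plus 3 SD, limit set per screening run, cut at about 23% in these data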;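 also: plate controls were DMSO wells with enzyme for no effect and wells without RNase T1 for full effect; inhibitors block cleavage so intact labeled substrate keeps polarization high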
Target sequence (P00651 whole entry, looked up): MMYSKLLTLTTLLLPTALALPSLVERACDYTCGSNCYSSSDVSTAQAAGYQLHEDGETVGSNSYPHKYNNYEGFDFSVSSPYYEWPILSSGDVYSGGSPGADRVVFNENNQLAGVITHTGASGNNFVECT
Active calls of the source: *; · = not tested or not shown. A selection: hits, their analogues and other compounds. The true share with any hit is near 2%.

SMILES	ATG4B inh	Rpn11 inh	SENP1 FRET inh	HNF4A DNA FP	CSN deneddyl inh	TPT1 inhibitor	caTPT1 confirm	RNase T1 counter
O=C(COc1ccc2ccccc2c1)Nc1nccs1	-3	-6	-5	5	-2	28*	4	10
Nc1cc(N)cc(-c2nc3ccccc3o2)c1	-7	8	-14	6	-1	0	·	·
CCC(c1nnnn1-c1ccc2c(c1)OCCO2)N1CCN(Cc2c(F)cccc2Cl)CC1 (stereo not given)	·	·	0	3	-1	·	·	·
CC(OC(=O)/C(C#N)=C/c1ccc(N(C)C)cc1)C(=O)N(C)Cc1ccccc1 (stereo not given)	2	·	-30	136	97	107*	115*	114*
COc1cc(N2CCCC2)c(OC)cc1/C=C(/C#N)c1cccc(F)c1	1	·	-26	89	54*	143*	145*	140*
NCCc1nnc(SCc2c(F)cccc2Cl)o1	1	1	1	-5	3	-1	·	·
COc1ccc(-n2nc3c(c2NC(=O)C2CC(=O)N(c4ccccc4)C2)CS(=O)(=O)C3)cc1 (stereo not given)	0	4	1	-2	1	2	·	·
C=CCOC(=O)C1=C(C)NC(SCC(=O)N(CC)CC)=C(C#N)C1c1ccccc1 (stereo not given)	-6	1	0	-3	-1	-2	·	·
O=C(O)Cc1sc(Nc2ccc(F)cc2)nc1-c1cccs1	4	·	-34	23	22	68*	49*	63*
CC1CCCN(S(=O)(=O)c2ccc(C(=O)Nc3sc4c(c3C(N)=O)CCN(C)C4)cc2)C1 (stereo not given)	-13	7	-34	19	13	73*	64*	71*
N#C/C(=C\N1CCN(Cc2ccc3c(c2)OCO3)CC1)c1nc2ccccc2s1	-3	·	-21	30*	18	52*	58*	66*
COc1ccc(CCN2C(=O)C=CC2=O)cc1OC	-8	0	2	-1	-2	·	·	·
COc1ccc(S(=O)(=O)N2N=C(c3ccc(NS(C)(=O)=O)cc3)CC2c2ccco2)cc1 (stereo not given)	-5	20	-12	16	-1	7	·	·
O=C1NC[C@@H](CCCCN2C[C@H](Cc3ccccc3)N(CC3CCCCC3)C(=O)C2=O)N(Cc2ccccc2)C1=O	·	·	2	-2	-3	·	·	·
Cc1cccc(C)c1-n1c(C)cc(/C=N\Nc2ccc([N+](=O)[O-])cn2)c1C	-5	·	-28	38	24	75*	67*	79*
OC1CCCN(CC(O)COC(c2ccccc2)c2ccccc2)C1 (stereo not given)	0	-2	0	-1	3	29*	1	2
CCOc1ccc2nc(SCC(=O)N3c4ccccc4Sc4ccccc43)sc2c1	-4	-1	1	5	-10	-1	·	·
COc1ccc(OC)c(/C=C/C(=O)N(C)CC(=O)Nc2ccc(N3CCOCC3)cc2)c1	6	-1	-4	-3	-4	·	·	·
CC1=Nc2ccccc2/C1=C\c1nc(-c2ccc(F)cc2)oc1O	-11	-11	-26	14	3	93*	96*	102*
COCCN(C(=O)COC(=O)c1ccc2[nH]c(C)c(C)c2c1)c1c(N)n(Cc2ccccc2)c(=O)[nH]c1=O	-25	23	-2	11	4	28*	60*	71*
O=C(O)C1=NOC(CNc2ncc(C(F)(F)F)cc2Cl)C1 (stereo not given)	-1	-9	3	-2	-1	4	·	·
N#Cc1ccc(-c2ccco2)nc1SCC(=O)c1ccc(Cl)cc1	4	48*	-20	16	24	99*	62*	67*
CCCC(=O)N1CCCC1(C)C(=O)Nc1cc(C)ccc1C (stereo not given)	·	5	0	4	-1	·	·	·
COC(=O)c1sc2nc(CSc3nc4ccc(C)cc4[nH]3)[nH]c(=O)c2c1C	-3	·	8	25	15	38*	33*	45*
O=C(CSc1ccc2ccccc2n1)NCCCN1CCCC1=O	-2	-7	0	2	-2	·	·	·
SMILES	ATG4B inh	Rpn11 inh	SENP1 FRET inh	HNF4A DNA FP	CSN deneddyl inh	TPT1 inhibitor	caTPT1 confirm	RNase T1 counter
CN1C[C@@H]2[C@@H]3C(=O)N(Cc4ccccc4)C(=O)[C@@H]3[C@](Cc3ccccc3)(C1=O)N2C(=O)c1ccc(C(C)(C)C)cc1	-14	6	-8	1	-6	·	·	·
COc1ccc(C(=O)CSc2nnc(CCc3ccccc3)n2-c2ccccc2)cc1	10	7	-7	0	5	-1	·	·
Cc1cc(NS(=O)(=O)c2ccc(NC(=O)/C=C/c3cccc(Cl)c3)cc2)no1	-8	-5	2	1	3	0	·	·
CCOC(=O)C1=C(O)CSC1=Nc1ccccc1	6	3	-3	4	1	27*	21	27*
CCC(=O)N[C@@H]1CC[C@@H](CCNC(=O)Nc2ccc(F)cc2)O[C@@H]1CO	·	·	2	2	-4	·	·	·
CCOC(=O)c1c(NC(=O)CSc2nnc(C)s2)sc2c1CCN(C)C2	0	·	-22	73*	43*	98*	97*	103*
CCN(CC)C1=CC2=CC(=C(C#N)C#N)CCC2CC1 (stereo not given)	-113	·	-26	-99	-75	32*	22	37*
CCOc1ccc(-n2c(=S)sc3c(=O)[nH]c(SCC(=O)NC(C)CC)nc32)cc1 (stereo not given)	-6	1	0	0	4	-3	·	·
COc1ccc(OCc2cc(C(=O)NCC(C)Oc3cccnc3)no2)c(Cl)c1 (stereo not given)	-10	-9	2	-5	1	3	·	·
CCCC1=[N+](CC(=O)c2ccc(Br)cc2)CCn2cccc21	0	·	0	7	11	118*	9	18
N=C1/C(=C\c2coc3ccccc3c2=O)C(=O)N=C2SC=CN12	-7	·	-49	9	-53	40*	34*	47*
CCOC(=O)C1C(=O)C=C(/C=C/c2ccc(N(C)C)cc2)CC1c1ccccc1 (stereo not given)	-8	·	-22	118	120	89*	77*	80*
CN(C)S(=O)(=O)c1cccc(NC(=S)N/N=C/c2cc(Br)ccc2O)c1	-3	·	-36	14	21	25*	53*	59*
CC(=O)Nc1cc2c(cc1[N+](=O)[O-])-c1ccccc1C2=NO	-10	20	19	-2	3	·	·	·
O=C(COc1ccccc1)c1cn(CC(=O)N2CCOCC2)c2ccccc12	-14	14	9	8	16	27*	26*	37*
Cc1ccc(N/C=C/C(=O)c2sc(-c3ccccc3)nc2C)cc1	-2	38	-17	11	9	39*	38*	47*
CC(OC(=O)C1CC1)C(=O)Nc1ncc(Cl)cc1Cl (stereo not given)	-5	-9	0	-3	-6	·	·	·
